Experimental data from ChEMBL document CHEMBL3994644, “Discovery of AAT-008, a novel, potent, and selective prostaglandin EP4 receptor antagonist” (Bioorg Med Chem Lett, 2017).
Converted amounts (≈) assume the structure as drawn.

Assays:
[1] = molecular target: Prostaglandin E2 receptor EP4 subtype (Mus musculus, UniProt P32240); test: Antagonist activity at mouse recombinant EP4 receptor assessed as inhibition of PGE2-induced cAMP level by cell based assay; format: functional; details: read-out: pA2 (converted)
In short: (§1)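 Functional antagonism was measured as inhibition of PGE2-induced cAMP in cells transfected with rodent EP4 (mouse or rat). The value is expressed as pA2.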

[2] = Elimination half life in cynomolgus monkey at 1 mg/kg, iv; format: ADME, organism-based, Macaca fascicularis; details: in vivo, read-out: beta t1/2 (converted)
In short: (§2)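 Single 1 mg/kg dose given IV or PO to rats, dogs and monkeys. Plasma pharmacokinetic parameters were derived and reported as mean SD, N = 4.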

[3] = Tmax in Sprague-Dawley rat at 1 mg/kg, po; format: ADME, organism-based; details: in vivo
In short: (§3)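 Oral administration of the compound; Tmax is from plasma concentration–time profiles. Values are mean SD of N = 4 animals per species.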

[4] = Volume of distribution at steady state in Sprague-Dawley rat at 1 mg/kg, iv; format: ADME, organism-based; details: in vivo, read-out: Vdss
In short: (§4)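 A single intravenous injection at 1 mg/kg was given. Plasma concentration–time data gave total clearance (CL_total, mL/min/kg) and steady-state volume of distribution (Vd_ss, L/kg). Values are mean SD of N = 4 animals per species.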

[5] = Solubility of the compound in pH 5.8 water for injection; format: physicochemical
[6] = Total clearance in Beagle dog at 1 mg/kg, iv; format: ADME, organism-based, Canis lupus familiaris; details: in vivo; in short: as §4
[7] = Elimination half life in Sprague-Dawley rat at 1 mg/kg, po; format: ADME, organism-based; details: in vivo, read-out: beta t1/2 (converted); in short: as §2
[8] = molecular target: T1, Prostaglandin E2 receptor EP4 subtype (Rattus norvegicus, UniProt P43114); test: Antagonist activity at rat recombinant EP4 receptor assessed as inhibition of PGE2-induced cAMP level by cell based assay; format: functional; details: read-out: pA2 (converted); in short: as §1
[9] = Total clearance in Sprague-Dawley rat at 1 mg/kg, iv; format: ADME, organism-based; details: in vivo; in short: as §4
[10] = AUC (0 to infinity) in cynomolgus monkey at 1 mg/kg, po; format: ADME, organism-based, Macaca fascicularis; parameters: dose 1 mg/kg, time infinity, route oral; details: in vivo; in short: as §2
[11] = Volume of distribution at steady state in cynomolgus monkey at 1 mg/kg, iv; format: ADME, organism-based, Macaca fascicularis; details: in vivo, read-out: Vdss; in short: as §4
[12] = tested on: CYP3A; test: Inhibition of CYP3A (unknown origin) at 1 uM relative to control; format: ADME; details: human
In short: (§5)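 CYP1A, CYP2C9, CYP2C19, CYP2D6 and CYP3A activities were each tested with 1 µM test article. Results are given as percent inhibition of enzyme activity.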

[13] = Cmax in Beagle dog at 1 mg/kg, po; format: ADME, organism-based, Canis lupus familiaris; parameters: dose 1 mg/kg, route oral; details: in vivo; in short: as §2
[14] = Antagonist activity at human DP receptor
[15] = Lipophilicity, log D of the compound at pH 1.2; format: physicochemical; details: buffer
[16] = molecular target: Prostaglandin E receptor 4 (Canis lupus familiaris, UniProt Q9TU16); test: Antagonist activity at dog recombinant EP4 receptor
[17] = AUC (0 to infinity) in Sprague-Dawley rat at 1 mg/kg, iv; format: ADME, organism-based; parameters: dose 1 mg/kg, route intravenous, time infinity; details: in vivo; in short: as §2
[18] = Oral bioavailability in Sprague-Dawley rat at 1 mg/kg; format: ADME, organism-based; details: in vivo; in short: as §2
[19] = AUC (0 to infinity) in Beagle dog at 1 mg/kg, iv; format: ADME, organism-based, Canis lupus familiaris; parameters: dose 1 mg/kg, time infinity, route intravenous; details: in vivo; in short: as §2
[20] = Lipophilicity, log D of the compound at pH 6.5; format: physicochemical; details: buffer
[21] = molecular target: Prostaglandin F2-alpha receptor (Homo sapiens, UniProt P43088); test: Antagonist activity at human FP receptor
[22] = AUC (0 to infinity) in cynomolgus monkey at 1 mg/kg, iv; format: ADME, organism-based, Macaca fascicularis; parameters: dose 1 mg/kg, route intravenous, time infinity; details: in vivo; in short: as §2
[23] = Tmax in Beagle dog at 1 mg/kg, po; format: ADME, organism-based, Canis lupus familiaris; details: in vivo; in short: as §2
[24] = Oral bioavailability in cynomolgus monkey at 1 mg/kg; format: ADME, organism-based, Macaca fascicularis; details: in vivo; in short: as §2
[25] = Total clearance in cynomolgus monkey at 1 mg/kg, iv; format: ADME, organism-based, Macaca fascicularis; details: in vivo; in short: as §4
[26] = Oral bioavailability in Beagle dog at 1 mg/kg; format: ADME, organism-based, Canis lupus familiaris; details: in vivo; in short: as §2
[27] = Elimination half life in Beagle dog at 1 mg/kg, po; format: ADME, organism-based, Canis lupus familiaris; details: in vivo, read-out: beta t1/2 (converted); in short: as §2
[28] = molecular target: Prostacyclin receptor (Homo sapiens, UniProt P43119); test: Antagonist activity at human IP receptor
[29] = Solubility of the compound in pH 6.5 PBS; format: physicochemical
[30] = tested on: Rattus norvegicus; test: Analgesic activity in po dosed rat assessed as inhibition of carrageenan-induced mechanical hyperalgesia measured at 1 hr post dose; format: functional
In short: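 Rats dosed orally. Mechanical hyperalgesia was induced with carrageenan and assessed 1 h post dose. The value is the minimum effective dose (MED, mg/kg PO).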

[31] = tested on: CYP1A; test: Inhibition of CYP1A (unknown origin) at 1 uM relative to control; format: ADME; details: human; in short: as §5
[32] = Cmax in cynomolgus monkey at 1 mg/kg, po; format: ADME, organism-based, Macaca fascicularis; parameters: dose 1 mg/kg, route oral; details: in vivo; in short: as §2
[33] = molecular target: Prostaglandin E2 receptor EP2 subtype (Homo sapiens, UniProt P43116); test: Antagonist activity at human EP2 receptor
[34] = Apparent permeability from apical to basolateral side in human Caco2 cells; format: ADME, cell-based; details: Caco-2
In short: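 Caco-2 monolayer permeability (Papp, apical to basolateral) was measured under constant pH, with the apical side at pH 6.5 and the basolateral side at pH 7.4.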

[35] = molecular target: CYP2C9 (Homo sapiens, UniProt P11712); test: Inhibition of CYP2C9 (unknown origin) at 1 uM relative to control; format: ADME; in short: as §5
[36] = molecular target: T2, Prostaglandin E2 receptor EP3 subtype (Homo sapiens, UniProt P43115); test: Antagonist activity at human EP3 receptor
T2 sequence (P43115 whole entry): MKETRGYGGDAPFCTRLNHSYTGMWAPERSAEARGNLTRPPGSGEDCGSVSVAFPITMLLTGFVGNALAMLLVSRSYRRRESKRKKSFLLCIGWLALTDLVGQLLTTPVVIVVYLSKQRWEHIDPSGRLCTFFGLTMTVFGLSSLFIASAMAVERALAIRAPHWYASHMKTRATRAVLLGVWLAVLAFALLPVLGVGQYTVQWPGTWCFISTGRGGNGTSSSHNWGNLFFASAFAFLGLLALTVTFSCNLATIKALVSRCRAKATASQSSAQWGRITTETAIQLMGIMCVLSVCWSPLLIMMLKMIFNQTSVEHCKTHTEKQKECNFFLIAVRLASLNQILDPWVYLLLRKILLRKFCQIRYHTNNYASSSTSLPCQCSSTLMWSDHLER

[37] = Elimination half life in Sprague-Dawley rat at 1 mg/kg, iv; format: ADME, organism-based; details: in vivo, read-out: beta t1/2 (converted); in short: as §2
[38] = Cmax in Sprague-Dawley rat at 1 mg/kg, po; format: ADME, organism-based; parameters: dose 1 mg/kg, route oral; details: in vivo; in short: as §2
[39] = molecular target: Prostaglandin E2 receptor EP4 subtype (Homo sapiens, UniProt P35408); test: Displacement of [3H]PGE from human EP4 receptor expressed in HEK293 cell membranes
In short: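 Membrane binding assay using [3H]PGE2 with membranes from HEK-293 cells expressing human EP4. The value is expressed as Ki.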

[40] = Tmax in cynomolgus monkey at 1 mg/kg, po; format: ADME, organism-based, Macaca fascicularis; details: in vivo; in short: as §3
[41] = tested on: Rattus norvegicus; test: Analgesic activity in po dosed rat model of chronic inflammatory pain assessed as inhibition of CFA-induced weight bearing deficit; format: functional
In short: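 Chronic inflammatory pain was modelled in rats with CFA and read out as weight bearing deficit after oral dosing. The value is the minimum effective dose (MED, mg/kg PO).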

[42] = molecular target: T1, Prostaglandin E2 receptor EP4 subtype; test: Antagonist activity at rat recombinant EP4 receptor

Prostaglandin E2 receptor EP4 subtype (Homo sapiens, UniProt P35408), sequence (P35408 whole entry): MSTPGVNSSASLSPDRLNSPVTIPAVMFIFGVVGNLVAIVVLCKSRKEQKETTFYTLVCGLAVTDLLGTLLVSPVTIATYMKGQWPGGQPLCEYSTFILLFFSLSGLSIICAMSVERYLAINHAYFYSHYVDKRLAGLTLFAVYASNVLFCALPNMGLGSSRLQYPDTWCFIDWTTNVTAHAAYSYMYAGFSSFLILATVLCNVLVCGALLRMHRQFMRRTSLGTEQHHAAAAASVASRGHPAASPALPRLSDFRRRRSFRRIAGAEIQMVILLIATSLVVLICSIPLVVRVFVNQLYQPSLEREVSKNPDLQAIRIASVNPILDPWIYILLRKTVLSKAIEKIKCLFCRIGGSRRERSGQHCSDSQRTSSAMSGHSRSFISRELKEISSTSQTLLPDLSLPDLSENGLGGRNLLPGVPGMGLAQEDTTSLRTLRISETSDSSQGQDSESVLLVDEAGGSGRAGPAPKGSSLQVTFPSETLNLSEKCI
T1 sequence (P43114 whole entry): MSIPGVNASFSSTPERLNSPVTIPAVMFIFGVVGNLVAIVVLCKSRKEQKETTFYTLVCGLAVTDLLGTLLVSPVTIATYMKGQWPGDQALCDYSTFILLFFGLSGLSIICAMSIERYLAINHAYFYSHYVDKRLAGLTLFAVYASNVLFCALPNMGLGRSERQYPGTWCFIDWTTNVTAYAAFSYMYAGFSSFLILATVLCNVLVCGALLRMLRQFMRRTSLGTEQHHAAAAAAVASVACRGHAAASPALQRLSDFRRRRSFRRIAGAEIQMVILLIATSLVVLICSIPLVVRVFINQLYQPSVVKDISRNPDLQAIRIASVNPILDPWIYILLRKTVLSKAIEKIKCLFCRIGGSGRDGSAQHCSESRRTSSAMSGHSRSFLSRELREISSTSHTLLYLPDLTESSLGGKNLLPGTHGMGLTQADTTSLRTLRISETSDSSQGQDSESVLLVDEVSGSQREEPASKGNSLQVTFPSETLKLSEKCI
Prostaglandin E2 receptor EP2 subtype, sequence (P43116 whole entry): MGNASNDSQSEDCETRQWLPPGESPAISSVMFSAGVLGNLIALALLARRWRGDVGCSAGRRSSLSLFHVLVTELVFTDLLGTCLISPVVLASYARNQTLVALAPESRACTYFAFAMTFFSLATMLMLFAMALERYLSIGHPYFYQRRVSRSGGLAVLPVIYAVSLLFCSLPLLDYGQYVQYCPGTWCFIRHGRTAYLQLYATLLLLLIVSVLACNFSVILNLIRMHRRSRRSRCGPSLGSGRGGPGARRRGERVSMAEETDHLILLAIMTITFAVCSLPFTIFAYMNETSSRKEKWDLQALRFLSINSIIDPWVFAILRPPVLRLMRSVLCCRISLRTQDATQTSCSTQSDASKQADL
Prostacyclin receptor, sequence (P43119 whole entry): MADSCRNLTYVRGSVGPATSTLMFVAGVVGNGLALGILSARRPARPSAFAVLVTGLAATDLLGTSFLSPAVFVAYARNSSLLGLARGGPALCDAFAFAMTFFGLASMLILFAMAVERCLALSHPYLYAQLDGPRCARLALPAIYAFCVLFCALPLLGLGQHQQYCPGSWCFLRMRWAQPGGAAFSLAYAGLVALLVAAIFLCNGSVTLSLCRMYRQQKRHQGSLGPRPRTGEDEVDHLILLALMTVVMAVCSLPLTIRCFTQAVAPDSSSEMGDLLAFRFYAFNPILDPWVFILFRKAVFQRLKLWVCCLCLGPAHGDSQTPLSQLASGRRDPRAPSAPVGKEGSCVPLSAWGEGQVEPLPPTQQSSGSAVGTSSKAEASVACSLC
CYP2C9, sequence (P11712 whole entry): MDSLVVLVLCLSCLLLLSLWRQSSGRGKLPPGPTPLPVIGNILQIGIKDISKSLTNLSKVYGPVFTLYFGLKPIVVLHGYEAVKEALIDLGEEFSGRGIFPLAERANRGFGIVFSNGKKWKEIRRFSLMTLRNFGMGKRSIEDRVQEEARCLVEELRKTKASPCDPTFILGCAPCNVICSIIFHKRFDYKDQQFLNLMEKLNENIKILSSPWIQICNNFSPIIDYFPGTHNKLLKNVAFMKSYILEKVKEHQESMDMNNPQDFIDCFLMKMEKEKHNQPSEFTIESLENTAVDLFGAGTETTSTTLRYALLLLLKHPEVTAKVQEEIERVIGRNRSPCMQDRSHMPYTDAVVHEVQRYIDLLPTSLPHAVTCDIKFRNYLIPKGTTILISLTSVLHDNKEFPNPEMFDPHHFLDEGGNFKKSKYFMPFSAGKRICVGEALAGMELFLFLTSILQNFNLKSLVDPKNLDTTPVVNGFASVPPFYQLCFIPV
Prostaglandin E2 receptor EP4 subtype (Mus musculus, UniProt P32240), sequence (P32240 whole entry): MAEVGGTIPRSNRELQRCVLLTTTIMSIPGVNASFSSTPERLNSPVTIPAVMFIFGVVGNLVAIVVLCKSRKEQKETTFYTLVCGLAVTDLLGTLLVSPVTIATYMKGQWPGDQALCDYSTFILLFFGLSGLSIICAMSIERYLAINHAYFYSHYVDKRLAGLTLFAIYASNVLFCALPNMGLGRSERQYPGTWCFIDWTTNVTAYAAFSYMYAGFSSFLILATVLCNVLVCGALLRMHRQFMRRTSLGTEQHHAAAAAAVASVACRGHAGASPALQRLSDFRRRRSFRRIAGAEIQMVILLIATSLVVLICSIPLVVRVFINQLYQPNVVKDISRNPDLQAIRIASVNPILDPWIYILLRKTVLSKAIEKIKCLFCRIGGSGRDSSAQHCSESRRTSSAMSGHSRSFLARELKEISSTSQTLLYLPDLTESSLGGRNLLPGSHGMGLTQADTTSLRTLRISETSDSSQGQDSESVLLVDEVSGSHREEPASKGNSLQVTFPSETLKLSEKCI
Prostaglandin F2-alpha receptor, sequence (P43088 whole entry): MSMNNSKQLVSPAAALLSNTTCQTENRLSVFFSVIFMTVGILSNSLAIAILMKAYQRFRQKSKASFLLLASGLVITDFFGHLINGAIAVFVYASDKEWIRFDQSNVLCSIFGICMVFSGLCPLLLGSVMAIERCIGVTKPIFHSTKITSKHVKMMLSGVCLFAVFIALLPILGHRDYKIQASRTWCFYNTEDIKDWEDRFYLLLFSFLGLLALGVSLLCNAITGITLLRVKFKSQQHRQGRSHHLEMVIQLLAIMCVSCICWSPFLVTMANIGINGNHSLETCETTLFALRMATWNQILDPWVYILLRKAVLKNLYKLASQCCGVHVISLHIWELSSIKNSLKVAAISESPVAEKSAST
Prostaglandin E receptor 4, sequence (Q9TU16 whole entry): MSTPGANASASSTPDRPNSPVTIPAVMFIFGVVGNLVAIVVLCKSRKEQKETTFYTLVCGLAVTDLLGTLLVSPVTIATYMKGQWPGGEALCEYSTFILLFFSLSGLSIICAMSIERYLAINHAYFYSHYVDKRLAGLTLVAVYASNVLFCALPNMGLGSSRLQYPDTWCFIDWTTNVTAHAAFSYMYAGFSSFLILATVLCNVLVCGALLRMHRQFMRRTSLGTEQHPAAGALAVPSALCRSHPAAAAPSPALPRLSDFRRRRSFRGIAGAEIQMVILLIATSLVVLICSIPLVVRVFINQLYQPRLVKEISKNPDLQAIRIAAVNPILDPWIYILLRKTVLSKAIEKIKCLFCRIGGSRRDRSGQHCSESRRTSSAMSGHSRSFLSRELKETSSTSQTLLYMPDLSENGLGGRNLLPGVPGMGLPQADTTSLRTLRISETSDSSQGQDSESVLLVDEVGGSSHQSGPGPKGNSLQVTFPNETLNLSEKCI

Kb [1]: 0.001 µM | half-life [2]: 14.5 h | Tmax [3]: 0.75 h | Vd [4]: 0.593 L/kg | solubility [5]: 0.0043 mg/mL (≈ 10.4 µM) | clearance [6]: 0.138 L/h/kg | half-life [7]: 3.71 h | Kb [8]: 0.00457 µM | clearance [9]: 0.105 L/h/kg | AUC(0-inf) [10]: 2.46 µg·h/mL | Vd [11]: 4.7 L/kg | inhibition at 1 µM [12]: < 5% | Cmax [13]: 1.45 µg/mL | Ki [14]: > 6 µM | logD [15]: 3.8 | Ki [16]: 0.038 µM | AUC(0-inf) [17]: 9.62 µg·h/mL | bioavailability [18]: 73.6% | AUC(0-inf) [19]: 7.49 µg·h/mL | logD [20]: 1.5 | Ki [21]: > 6 µM | AUC(0-inf) [22]: 3.39 µg·h/mL | Tmax [23]: 0.438 h | bioavailability [24]: 73.3% | clearance [25]: 0.319 L/h/kg | bioavailability [26]: 80.6% | half-life [27]: 7.95 h | Ki [28]: > 6 µM | solubility [29]: 0.073 mg/mL (≈ 176 µM) | inhibition at 1 µM [31]: < 5% | Cmax [32]: 0.076 µg/mL | IC50 [33]: 1.89 µM | Ki [33]: 1.84 µM | Papp A→B [34]: 201 nm/s | inhibition at 1 µM [35]: < 5% | IC50 [36]: > 20 µM | Ki [36]: > 6 µM | half-life [37]: 4.59 h | Cmax [38]: 0.994 µg/mL | IC50 [39]: 0.0024 µM | Ki [39]: 0.00097 µM | Tmax [40]: 8 h | Ki [42]: 0.0061 µM
SMILES: C[C@H](NC(=O)c1cc(Cl)cnc1Oc1cccc(F)c1)c1ccc(C(=O)O)cc1
inhibition [30]: Dose-dependent effect | minimal effective dose ([30]; read-out: MED): 1 mg/kg | inhibition [41]: Dose-dependent effect | minimal effective dose ([41]; read-out: MED): 1 mg/kg
